According to ChEMBL document CHEMBL2346664, “Synthesis, characterization and in vitro anticancer evaluation of novel 1,2,4-triazolin-3-one derivatives” (2013):

Key:
Type in all cases: functional
[1] = tested on: KM12; experiment: Growth inhibition of human KM12 cells assessed as cell growth at 10 uM after 48 hrs by sulforhodamine B assay; conditions: KM12, 48 h, read-out: Activity
Summary of the method: (§1)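 NCI-60 primary single-dose screen at 10^-5 M, 48 h continuous exposure. Adherent cells were fixed with cold TCA (10% final) and suspension cells with 16% final TCA, then stained with 0.4% SRB in 1% acetic acid. Bound dye was solubilized in 10 mM Tris base and read at 515 nm. Output is growth percent relative to untreated controls, and GI% is 100 minus growth percent.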

[2] = tested on: Malme-3M; experiment: Growth inhibition of human MALME-3M cells assessed as cell growth at 10 uM after 48 hrs by sulforhodamine B assay; conditions: read-out: Activity; summary of the method: as §1
[3] = tested on: RXF 393; experiment: Growth inhibition of human RXF393 cells assessed as cell growth at 10 uM after 48 hrs by sulforhodamine B assay; conditions: RXF 393, 48 h, read-out: Activity
Summary of the method: (§2)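 NCI-60 single-dose screen at 10^-5 M. Cells plated at 5,000–40,000/well by doubling time and grown 24 h at 37 °C, 5% CO2, then drug added from DMSO stock for 48 h continuous exposure. Adherent cells fixed with cold TCA (final 10%), suspension cells with 16% TCA. SRB stain read at 515 nm. Reported as growth percent relative to untreated controls and time-zero plates.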

[4] = tested on: LOX IMVI; experiment: Growth inhibition of human LOXIMVI cells assessed as cell growth at 10 uM after 48 hrs by sulforhodamine B assay; conditions: read-out: Activity; summary of the method: as §1
[5] = tested on: PC-3; experiment: Growth inhibition of human PC3 cells assessed as cell growth at 10 uM after 48 hrs by sulforhodamine B assay; conditions: PC-3, 48 h, read-out: Activity; summary of the method: as §2
[6] = tested on: OVCAR-5; experiment: Growth inhibition of human OVCAR5 cells assessed as cell growth at 10 uM after 48 hrs by sulforhodamine B assay; conditions: OVCAR-5, 48 h, read-out: Activity; summary of the method: as §2
[7] = tested on: SK-MEL-5; experiment: Growth inhibition of human SK-MEL-5 cells assessed as cell growth at 10 uM after 48 hrs by sulforhodamine B assay; conditions: SK-MEL-5, 48 h, read-out: Activity; summary of the method: as §2
[8] = tested on: HCT-15; experiment: Growth inhibition of human HCT15 cells assessed as cell growth at 10 uM after 48 hrs by sulforhodamine B assay; conditions: HCT-15, 48 h, read-out: Activity; summary of the method: as §1
[9] = tested on: T47D; experiment: Growth inhibition of human T47D cells assessed as cell growth at 10 uM after 48 hrs by sulforhodamine B assay; conditions: read-out: Activity; summary of the method: as §2
[10] = tested on: ACHN; experiment: Growth inhibition of human ACHN cells assessed as cell growth at 10 uM after 48 hrs by sulforhodamine B assay; conditions: read-out: Activity
Summary of the method: (§3)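 NCI-60 primary screen at a single dose of 10^-5 M. Output is mean growth percent of treated cells relative to untreated controls, where values between 0 and 100 indicate growth inhibition and values below 0 indicate cytotoxicity. Cells were plated 24 h before drug, incubated 48 h at 37 °C, 5% CO2, and stained with SRB after TCA fixation. Suspension cells were fixed with 80% TCA (16% final).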

[11] = tested on: MDA-MB-231; experiment: Growth inhibition of human MDA-MB-231 cells assessed as cell growth at 10 uM after 48 hrs by sulforhodamine B assay; conditions: MDA-MB-231, 48 h, read-out: Activity; summary of the method: as §1
[12] = tested on: SF-539; experiment: Growth inhibition of human SF539 cells assessed as cell growth at 10 uM after 48 hrs by sulforhodamine B assay; conditions: SF-539, 48 h, read-out: Activity; summary of the method: as §2
[13] = Growth inhibition of human HCC2998 cells assessed as cell growth at 10 uM after 48 hrs by sulforhodamine B assay; conditions: HCC 2998, 48 h, read-out: Activity; summary of the method: as §1
[14] = tested on: M14; experiment: Growth inhibition of human M14 cells assessed as cell growth at 10 uM after 48 hrs by sulforhodamine B assay; conditions: M14, 48 h, read-out: Activity; summary of the method: as §1
[15] = tested on: HL-60(TB); experiment: Growth inhibition of human HL-60(TB) cells assessed as cell growth at 10 uM after 48 hrs by sulforhodamine B assay; conditions: HL-60, 48 h, read-out: Activity
Summary of the method: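 NCI DTP single high-dose primary screen at 10^-5 M across 60 human tumour lines. Growth percent of treated cells is taken relative to untreated controls: values of 0–100 indicate growth inhibition and values below 0 indicate cytotoxicity. Both growth percent and percentage growth inhibition are reported.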

[16] = tested on: SN12C; experiment: Growth inhibition of human SN12C cells assessed as cell growth at 10 uM after 48 hrs by sulforhodamine B assay; conditions: read-out: Activity; summary of the method: as §2
[17] = Growth inhibition of human EKVX cells assessed as cell growth at 10 uM after 48 hrs by sulforhodamine B assay; conditions: read-out: Activity; summary of the method: as §1
[18] = tested on: HCT-116; experiment: Growth inhibition of human HCT116 cells assessed as cell growth at 10 uM after 48 hrs by sulforhodamine B assay; conditions: HCT-116, 48 h, read-out: Activity; summary of the method: as §1
[19] = tested on: NCI-H226; experiment: Growth inhibition of human NCI-H226 cells assessed as cell growth at 10 uM after 48 hrs by sulforhodamine B assay; conditions: NCI-H226, 48 h, read-out: Activity; summary of the method: as §1
[20] = tested on: BT-549; experiment: Growth inhibition of human BT549 cells assessed as cell growth at 10 uM after 48 hrs by sulforhodamine B assay; conditions: BT-549, 48 h, read-out: Activity; summary of the method: as §3
[21] = tested on: HT-29; experiment: Growth inhibition of human HT-29 cells assessed as cell growth at 10 uM after 48 hrs by sulforhodamine B assay; conditions: HT-29, 48 h, read-out: Activity; summary of the method: as §1
[22] = tested on: OVCAR-3; experiment: Growth inhibition of human OVCAR3 cells assessed as cell growth at 10 uM after 48 hrs by sulforhodamine B assay; conditions: OVCAR-3, 48 h, read-out: Activity; summary of the method: as §2
[23] = tested on: SR; experiment: Growth inhibition of human SR cells assessed as cell growth at 10 uM after 48 hrs by sulforhodamine B assay; conditions: read-out: Activity; summary of the method: as §2
[24] = tested on: SF-268; experiment: Growth inhibition of human SF268 cells assessed as cell growth at 10 uM after 48 hrs by sulforhodamine B assay; conditions: SF-268, 48 h, read-out: Activity; summary of the method: as §2
[25] = tested on: SK-MEL-2; experiment: Growth inhibition of human SK-MEL-2 cells assessed as cell growth at 10 uM after 48 hrs by sulforhodamine B assay; conditions: SK-MEL-2, 48 h, read-out: Activity; summary of the method: as §2
[26] = tested on: UO-31; experiment: Growth inhibition of human UO31 cells assessed as cell growth at 10 uM after 48 hrs by sulforhodamine B assay; conditions: UO-31, 48 h, read-out: Activity; summary of the method: as §2
[27] = tested on: SF-295; experiment: Growth inhibition of human SF295 cells assessed as cell growth at 10 '-4 M after 48 hrs by sulforhodamine B assay; conditions: SF-295, 48 h, read-out: Activity
[28] = tested on: HOP-62; experiment: Growth inhibition of human HOP62 cells assessed as cell growth at 10 '-6 M after 48 hrs by sulforhodamine B assay; conditions: HOP-62, 48 h, read-out: Activity

Molecule Cc1nn(-c2ccc(Cl)cc2)c(=O)n1CCN1CCOCC1 has a growth at 10 µM [1] of 81.3%, a growth at 10 µM [2] of 59.1% and a growth at 10 µM [3] of 42.1%. For the same molecule, the growth at 10 µM [4] was 81.6%, the growth at 10 µM [5] was 80.8% and the growth at 10 µM [6] was 92.4%. For the same molecule, the growth at 10 µM [7] was 80.3%, the growth at 10 µM [8] was 74.2% and the growth at 10 µM [9] was 78.3%. It also gave a growth at 10 µM [10] of 38.7%, a growth at 10 µM [11] of 57.3% and a growth at 10 µM [12] of 67%. It also gave a growth at 10 µM [13] of 91.3%, a growth at 10 µM [14] of 69.8% and a growth at 10 µM [15] of 105%. For the same molecule, the growth at 10 µM [16] was 89.6%, the growth at 10 µM [17] was 75.5% and the growth at 10 µM [18] was 29.5%. The growth at 10 µM [19] was 79.4%, the growth at 10 µM [20] was 61.5% and the growth at 10 µM [21] was 104%. The growth at 10 µM [22] was 79.2%, the growth at 10 µM [23] was 95.3% and the growth at 10 µM [24] was 48.4%. It also gave a growth at 10 µM [25] of 61.1% and a growth at 10 µM [26] of 66%.

With Cc1cc(=O)oc2cc(OCCn3c(C)nn(-c4ccc(Cl)cc4)c3=O)ccc12 the growth at 10 µM [1] was 31.4%, the growth at 10 µM [2] was 32.9% and the growth at 10 µM [3] was 37.4%. The growth at 10 µM [4] was 48%, the growth at 10 µM [5] was 48.5% and the growth at 10 µM [6] was 38.8%. For the same molecule, the growth at 10 µM [7] was 10.8%, the growth at 10 µM [8] was 17.7% and the growth at 10 µM [9] was 47.4%. For the same molecule, the growth at 10 µM [10] was 41.9%, the growth at 10 µM [11] was 47.5% and the growth at 10 µM [12] was 29.5%. For the same molecule, the growth at 10 µM [13] was 46.7%, the growth at 10 µM [14] was 14.7% and the growth at 10 µM [15] was -5.7%. For the same molecule, the growth at 10 µM [16] was 51.8%, the growth at 10 µM [17] was 58.7% and the growth at 10 µM [18] was 15.1%. For the same molecule, the growth at 10 µM [19] was 50.1%, the growth at 10 µM [20] was 56.7% and the growth at 10 µM [21] was 0.7%. The growth at 100 µM [27] was 16%, the growth at 10 µM [22] was 14.8% and the growth at 10 µM [23] was 21.2%. It also gave a growth at 10 µM [24] of 50.3%, a growth at 10 µM [25] of 3.55% and a growth at 10 µM [26] of 42.8%. For the same molecule, the growth at 1 µM [28] was 89%.
